The values below come from ChEMBL document CHEMBL1152467, “Pharmacokinetics and pharmacodynamics of piperaquine in a murine malaria model” (Antimicrob Agents Chemother, 2008).

Series [1] is described as follows: Half life in Swiss mice (Mus musculus) infected with Plasmodium berghei ANKA at 90 mg/kg, intraperitoneally administered 64 hrs after infection. The class given is ADME, organism-based. Further details: dose 90 mg/kg, route intraperitoneal. The conditions noted are these: in vivo, ip. The procedure, abridged:
(§1)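 P. berghei ANKA-infected male Swiss mice (10^7 parasitized erythrocytes i.p.) got one i.p. dose of 2,700 μg piperaquine phosphate (about 90 mg/kg) in glycerol/phosphate buffer/polysorbate 80 suspension, 64 h post-inoculation. Cardiac blood was drawn from 5 mice per time point, 0 h to […]. Plasma piperaquine was measured by HPLC, with concentrations normalized to 90 mg/kg. Noncompartmental and two-compartment fits (1/y2 weighting) used group means.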

Series [2] relates to Mus musculus. Put plainly: Apparent volume of distribution in Swiss mice (Mus musculus) infected with Plasmodium berghei ANKA at 90 mg/kg, intraperitoneally administered 64 hrs after infection. The class given is ADME, organism-based. Further details: dose 90 mg/kg, route intraperitoneal. The conditions noted are these: in vivo, ip. The procedure, abridged:
as §1

Series [3] deals with Mus musculus. Put plainly: Apparent volume of distribution in healthy Swiss mouse at 90 mg/kg, ip. The conditions noted are these: in vivo. The class given is ADME, organism-based. Further details: dose 90 mg/kg, route intraperitoneal. The procedure, abridged: (§2)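 Uninfected male Swiss mice (6 weeks old) received a single i.p. dose of 2,700 μg piperaquine phosphate suspension (about 90 mg/kg). Cardiac-puncture blood was collected under pentobarbitone from n = 5 per time, 0 h to 25 days. Lithium heparin plasma was assayed by HPLC and normalized to a 90 mg/kg dose. Mean profiles were analysed noncompartmentally and by a two-compartment model (1/y2 weighting).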

Series [4] is described as follows: AUC in healthy Swiss mouse at 90 mg/kg, ip. More on the design: dose 90 mg/kg, route intraperitoneal. The conditions noted are these: plasma. The class given is ADME, organism-based. In a few lines:
as §2

The subject of series [5] is Plasmodium berghei. Put plainly: Antimalarial activity against chloroquine-sensitive Plasmodium berghei by Peters 4 day test. The conditions noted are these: 96 h.
Series [6] in a line: Terminal half life in Swiss mice (Mus musculus) infected with Plasmodium berghei ANKA at 90 mg/kg, intraperitoneally by two compartment model assay. The class given is ADME, organism-based. Further details: dose 90 mg/kg, route intraperitoneal. The conditions noted are these: in vivo, ip, read-out: beta t1/2 (converted). In a few lines:
as §1

For series [7], the system named is Plasmodium berghei. Put plainly: Antiparasitic activity as survival at day 30 against Plasmodium berghei ANKA infected Swiss mice (Mus musculus) at 20-30 mg/kg intraperitoneal dose 64 hrs post infection. The class given is functional.
Series [8] in a line: Half life in healthy Swiss mouse at 90 mg/kg, ip. The class given is ADME, organism-based. The conditions noted are these: in vivo. More on the design: dose 90 mg/kg, route intraperitoneal. The procedure, abridged:
as §2

Series [9] is described as follows: Plasma concentration in Swiss mice (Mus musculus) infected with Plasmodium berghei ANKA at 90 mg/kg, intraperitoneally administered 64 hrs after infection measured after 30 days. The conditions noted are these: ip. The class given is ADME, organism-based. Further details: dose 90 mg/kg, route intraperitoneal. The procedure, abridged: as §1
Series [10] relates to Mus musculus. Put plainly: Plasma concentration in Swiss mice (Mus musculus) infected with Plasmodium berghei ANKA at 90 mg/kg, intraperitoneally administered 64 hrs after infection measured after 2 to 7 days. The conditions noted are these: in vivo, ip. Further details: dose 90 mg/kg, route intraperitoneal. The class given is ADME, organism-based. In a few lines: as §1
The nature of series [11]: Terminal half life in human children. The class given is ADME, organism-based. The conditions noted are these: in vivo, read-out: beta t1/2 (converted).
Series [12] can be described thus: Apparent clearance in Swiss mice (Mus musculus) infected with Plasmodium berghei ANKA at 90 mg/kg, intraperitoneally administered 64 hrs after infection. The class given is ADME, organism-based. More on the design: dose 90 mg/kg, route intraperitoneal. The conditions noted are these: in vivo, ip. The procedure, abridged:
as §1

Series [13] is described as follows: Terminal half life in adult human. The class given is ADME, organism-based. The conditions noted are these: in vivo, read-out: beta t1/2 (converted).
For series [14], the system named is Plasmodium berghei. Put plainly: Antiparasitic activity as survival at day 30 against Plasmodium berghei ANKA infected Swiss mice (Mus musculus) at 10 mg/kg intraperitoneal dose 64 hrs post infection. The class given is functional. In a few lines: (§3)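 Male Swiss mice (5–6 weeks) inoculated i.p. with 10^7 P. berghei ANKA-parasitized erythrocytes. At 64 h (3–5% parasitemia), each received a single i.p. 100 μl PQP suspension in 50% glycerol, 30% phosphate buffer (pH 7.1) and 20% polysorbate 80. Parasitemia was followed on tail-vein Giemsa smears. Mice were euthanized at >40% parasitemia or >10% weight loss within 24 h. Groups of 14 treated, 8 controls.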

Series [15] in a line: Apparent clearance in healthy Swiss mouse at 90 mg/kg, ip. The conditions noted are these: in vivo. The class given is ADME, organism-based. Further details: dose 90 mg/kg, route intraperitoneal. The procedure, abridged:
as §2

Series [16] in a line: Plasma concentration in Swiss mice (Mus musculus) infected with Plasmodium berghei ANKA at 90 mg/kg, intraperitoneally administered 64 hrs after infection measured after 36 hrs. The class given is ADME, organism-based. The conditions noted are these: ip. Further details: dose 90 mg/kg, route intraperitoneal. The procedure, abridged:
as §1

Series [17] in a line: Plasma concentration in Swiss mice (Mus musculus) infected with Plasmodium berghei ANKA at 90 mg/kg, intraperitoneally administered 64 hrs after infection measured after 60 days. The class given is ADME, organism-based. Further details: dose 90 mg/kg, route intraperitoneal. The conditions noted are these: ip. In a few lines:
as §1

Series [18] is described as follows: AUC in Swiss mice (Mus musculus) infected with Plasmodium berghei ANKA at 90 mg/kg, intraperitoneally administered 64 hrs after infection. The class given is ADME, organism-based. The conditions noted are these: plasma, ip. Further details: dose 90 mg/kg, route intraperitoneal. In a few lines:
as §1

Series [19] can be described thus: Terminal half life in healthy Swiss mouse at 90 mg/kg, ip by two compartment model assay. More on the design: dose 90 mg/kg, route intraperitoneal. The conditions noted are these: in vivo, read-out: beta t1/2 (converted). The class given is ADME, organism-based. The procedure, abridged: as §2
Series [20] in a line: Toxicity in mouse. The class given is organism-based. The conditions noted are these: in vivo.
Series [21] is described as follows: Initial half life in healthy Swiss mouse at 90 mg/kg, ip by two compartment model assay. The class given is ADME, organism-based. More on the design: dose 90 mg/kg, route intraperitoneal. The conditions noted are these: in vivo, read-out: alphat1/2 (converted). The procedure, abridged:
as §2

Series [22] deals with Plasmodium berghei. Put plainly: Antiparasitic activity as survival at day 30 against Plasmodium berghei ANKA infected Swiss mice (Mus musculus) at 30 mg/kg intraperitoneal dose 64 hrs post infection. The class given is functional. The procedure, abridged:
as §3

Series [23] can be described thus: Initial half life in Swiss mice (Mus musculus) infected with Plasmodium berghei ANKA at 90 mg/kg, intraperitoneally by two compartment model assay. The class given is ADME, organism-based. More on the design: dose 90 mg/kg, route intraperitoneal. The conditions noted are these: in vivo, ip, read-out: alphat1/2 (converted). The procedure, abridged: as §1
Series [24] can be described thus: Plasma concentration in Swiss mice (Mus musculus) infected with Plasmodium berghei ANKA at 90 mg/kg, intraperitoneally administered 64 hrs after infection measured after 2 hrs. The class given is ADME, organism-based. Further details: dose 90 mg/kg, route intraperitoneal. The conditions noted are these: ip. The procedure, abridged:
as §1

Series [25] has as its system Plasmodium berghei. Put plainly: Antiparasitic activity as parasitaemia after 36 hrs against Plasmodium berghei ANKA infected Swiss mice (Mus musculus) at 90 mg/kg intraperitoneal dose 64 hrs post infection. The class given is functional. The procedure, abridged: (§4)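 Male Swiss mice were infected i.p. with 10^7 P. berghei ANKA-parasitized erythrocytes. At 64 h (3-5% parasitemia) they received a single i.p. dose of piperaquine phosphate suspension: 300, 900 or 2,700 μg in 100 μl (about 10, 30, 90 mg/kg). Parasitemia came from May-Grünwald Giemsa tail-blood thin films, counting 30-100 fields (detection limit about 0.002%). Groups had 13-14 mice; controls had 8.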

Series [26] has as its system Plasmodium berghei. Put plainly: Antiparasitic activity as reduced parasitaemia against Plasmodium berghei ANKA infected Swiss mice (Mus musculus) at 10 mg/kg intraperitoneal dose 64 hrs post infection. The class given is functional, organism-based. More on the design: dose 10 mg/kg. The procedure, abridged: as §4
The test system of series [27] is Plasmodium berghei. Put plainly: Antiparasitic activity as reduced parasitaemia against Plasmodium berghei ANKA infected Swiss mice (Mus musculus) at 30 mg/kg intraperitoneal dose 64 hrs post infection. The class given is functional, organism-based. More on the design: dose 30 mg/kg. The procedure, abridged:
as §4

The subject of series [28] is Plasmodium berghei. Put plainly: Antiparasitic activity as reduced parasitaemia at day 3 against Plasmodium berghei ANKA infected Swiss mice (Mus musculus) at 30 mg/kg intraperitoneal dose 64 hrs post infection. More on the design: dose 30 mg/kg. The class given is functional, organism-based. In a few lines:
as §4

Series [29] relates to Plasmodium berghei. Put plainly: Antiparasitic activity as reduced parasitaemia against Plasmodium berghei ANKA infected Swiss mice (Mus musculus) at 90 mg/kg intraperitoneal dose 64 hrs post infection. The class given is functional, organism-based. Further details: dose 90 mg/kg. The procedure, abridged:
as §4

Series [30] has as its system Plasmodium berghei. Put plainly: Antiparasitic activity as reduced parasitaemia after 24 hrs against Plasmodium berghei ANKA infected Swiss mice (Mus musculus) at 30 mg/kg intraperitoneal dose 64 hrs post infection. The class given is functional, organism-based. More on the design: dose 30 mg/kg. The procedure, abridged:
as §4

Calls of active or inactive are those of the source. The rule behind the calls is not given here. A value given as a limit tells only on which side of the number the result lay.

Broadly, the AUC is the area under the concentration-time curve, a measure of exposure. As usually defined, the ED50 is the dose at which the effect has come halfway, by size or by number of responders. The CL/F is clearance divided by bioavailability, as obtained after extravascular dosing. Usually LD50 stands for the dose expected to kill half of the subjects tested. Read a low LD50 as a more toxic substance. Turning to `Clc1ccc2c(N3CCN(CCCN4CCN(c5ccnc6cc(Cl)ccc56)CC4)CC3)ccnc2c1` [PIPERAQUINE], the half-life is 16.1 days in series [1]; 15.4 days in series [6]; 17.8 days in series [8]; 14 days in series [11]; 23 days in series [13]; 20.7 days in series [19]. For the same compound, the half-life is 0.59 days in [21] and 0.35 days in series [23]. In addition, the Vd in the series with Mus musculus [2] came out at 1059 L/kg; in the series with Mus musculus [3] it was 956 L/kg. The AUC in [4] stood at 33500 ng·h/mL. In the series with Plasmodium berghei [5], this compound registered a 50% effective dose (ED50) of 4.5 mg/kg. For the same compound, the Activity with Plasmodium berghei [7] stood at 50%; in the series on Plasmodium berghei [14] it was 0%; with Plasmodium berghei [22], 70%; in the series with Plasmodium berghei [25] it was 0.002%. Besides, the concentration at 720 h in series [9] is more than 10 ng/mL. This compound came in with a Cp in the series on Mus musculus [10] of 20 ng/mL. Moreover, the CL/F in [12] is 31.7 mL/min/kg; in series [15], 25.8 mL/min/kg. The same compound registered a concentration at 36 h in [16] of 45 ng/mL. In [17], the concentration at 1440 h is 3 ng/mL. Moreover, the AUC at 64 h in series [18] amounted to 27300 ng·h/mL. In series [20], this compound had an LD50 of 1100 mg/kg. Moreover, the concentration at 2 h in series [24] was 250 ng/mL.

For the compound `Clc1ccc2c(N3CCN(CCCN4CCN(c5ccnc6cc(Cl)ccc56)CC4)CC3)ccnc2c1`, the outcome in the series on Plasmodium berghei [26], in the series on Plasmodium berghei [27], in the series with Plasmodium berghei [28], in the series on Plasmodium berghei [29] and with Plasmodium berghei [30] was Active.
